Reference: article PMC10832541 (Microbial Biotechnology, 2024)
≈ marks a conversion by molar mass, not a printed value. Entries after “also recorded” stand apart in the source; their conditions may differ.

What was measured:
MRSE = assay: In vitro antibacterial activity; type: cell-based, methicillin‐resistant Staphylococcus epidermidis; conditions: MRSE strains; CLSI guidelines; range over strains
MRSA = assay: In vitro antibacterial activity; type: cell-based, methicillin‐resistant Staphylococcus aureus; conditions: MRSA strains; CLSI guidelines; range over strains
Enterococcus faecalis = assay: In vitro antibacterial activity; type: cell-based; conditions: Enterococcus faecalis strains; CLSI guidelines; range over strains
Enterococcus faecium = assay: In vitro antibacterial activity; type: cell-based; conditions: Enterococcus faecium strains; CLSI guidelines; range over strains
[1] = system: MRSA, MRSE, Enterococcus faecalis and Enterococcus faecium; assay: In vitro antibacterial activity, MIC range over all tested pathogens; type: cell-based; conditions: E. faecalis and E. faecium strains
SrGT822 = assay: Substrate spectrum of SrGT822; type: biochemical, Streptomyces sp. 147326; conditions: dTDP‐L‐rhamnose as donor; LC-MS analysis; products not purified
Summary of the method: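 SrGT822 from Streptomyces sp. 147326 carried a C-terminal His-tag in pET22b(+). It was expressed in E. coli BL21(DE3) with 0.5 mM IPTG at 20°C for 12 h and purified by nickel affinity. Seventeen compounds from various classes were tested as acceptors, with dTDP-L-rhamnose as donor, under the optimized reaction parameters.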

[2] = in water, compared with NOS‐R at pH 6.0; ref Zhao et al., 2023; cited from earlier work
[3] = Aqueous solubility at pH 5.0 to 7.0; type: physicochemical; conditions: pH 6, water
Summary of the method: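 Test compound quantified by HPLC against a standard curve (31.25–1000 ng/mL), with linear regression of peak area against concentration. Aqueous solubility was determined in solutions of pH 5.0 to 7.0, following a previously described method.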

MRSA infection = assay: In vivo protection of mice infected with MRSA; conditions: data not shown

Row | Compound | MIC (MRSE) [µg/mL] | MIC (MRSA) [µg/mL] | MIC (Enterococcus faecalis) [µg/mL] | MIC (Enterococcus faecium) [µg/mL] | MIC values against all the tested pathogens [1] [µg/mL] | conversion rate (monorhamnosylation as a substrate of SrGT822) (SrGT822) | aqueous solubility [2] [µg/mL] | solubility [3] [µg/mL] | in vivo protection against MRSA infection (MRSA infection)
1 | CN[C@H](CC(C)C)C(=O)N[C@H]1C(=O)N[C@@H](CC(N)=O)C(=O)N[C@H]2C(=O)N[C@H]3C(=O)N[C@H](C(=O)N[C@H](C(=O)O)c4cc(O)cc(O)c4-c4cc3ccc4O)[C@H](O)c3ccc(c(Cl)c3)Oc3cc2cc(c3O[C@@H]2O[C@H](CO)[C@@H](O)[C@H](O)[C@H]2O[C@H]2C[C@](C)(N)[C@H](O)[C@H](C)O2)Oc2ccc(cc2Cl)[C@H]1O [Vancomycin] | 0.125 to 1 | 0.25 to 2 | 1 to 2 | 1 to 2 | 0.125 to 2 | – | – | – | –
2 | nocathiacin I [compound 17] | – | – | – | – | – | below 60% | – | – | –
3 | C=C(NC(=O)c1csc(-c2nc3c(cc2O)-c2nc(cs2)C(=O)NC(C(C)O)C(=O)N/C(=C\C)c2nc(cs2)C(=O)NC2CC(O)C(=O)OCc4cccc5[nH]c(c(C)c45)C(=O)SCC(NC(=O)c4csc2n4)c2nc-3cs2)n1)C(N)=O (stereo not shown) [NOS, Nosiheptide] | – | – | 0.0078 to 0.0156 | 0.0078 to 0.0156 | – | – | 0.0283 (≈ 0.0232 µM) | – | –
4 | C=C(NC(=O)c1csc(-c2nc3c(cc2O[C@@H]2O[C@@H](C)[C@H](O)[C@@H](O)[C@H]2O)-c2nc(cs2)C(=O)NC(C(C)O)C(=O)N/C(=C\C)c2nc(cs2)C(=O)NC2CC(O)C(=O)OCc4cccc5[nH]c(c(C)c45)C(=O)SCC(NC(=O)c4csc2n4)c2nc-3cs2)n1)C(N)=O (stereo partly shown) [NOS‐R] | 0.03125 to 0.0625 | 0.03125 to 0.0625 | 0.0078 to 0.0156 | 0.0078 to 0.0156 | 0.0078 to 0.0625 | – | – | 0.526 (≈ 0.384 µM) | new protective effect against MRSA infection in mice; also recorded: potential in vivo protection
